Results published in ChEMBL document CHEMBL3797043 (Bioorg Med Chem Lett, 2016).
The source made the active and inactive calls. The rule behind the calls is not given here.

Columns and labels:
Mus musculus [1] = experiment: Analgesic effect in ICR mouse assessed as tail flick latencies at 50 mg/kg, ip measured 10 to 60 mins post dose by tail flick test; format: functional, organism-based
Method in brief: (§1)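 Male ICR mice (18–22 g), blinded observers. Compounds in DMSO stock, diluted in Ringer's solution (final DMSO <10%), given ip in 0.1 mL. Distal 2–3 cm of tail immersed in 52°C ± .5 water; withdrawal latency (s) recorded before dosing and at 10, 20, 30, 45, 60 min after. ≥6 mice per compound per dose; mean ± SEM; two-way ANOVA with Bonferroni test.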

[2] = molecular target: Pancreatic elastase (Sus scrofa) (UniProt P08419+P00772); experiment: Inhibition of porcine pancreatic elastase at 10 uM using N-Succinyl-ala-ala-ala-p-nitroanilide substrate assessed as reduction in p-nitroaniline release measured over 5 mins; format: protein assay
Method in brief: (§2)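 Commercial porcine enzymes (liver esterase, pancreatic elastase) assayed in microplates. The mix held enzyme, 100 uM chromogenic substrate, 0.125 M TrisCl and 0.2 mM EDTA at pH 8.0. Each reaction was started by adding substrate. Release of p-nitrophenol (esterase) or p-nitroaniline (elastase) was followed at 400 nm, with control rates linear over at least 5 min.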

Liver carboxylesterase = molecular target: T1, Liver carboxylesterase (Sus scrofa, UniProt Q29550); experiment: Inhibition of porcine liver esterase using 4-nitrophenyl butyrate substrate assessed as reduction in p-nitrophenol release measured over 5 mins; method in brief: as §2
T1 sequence (Q29550 whole entry): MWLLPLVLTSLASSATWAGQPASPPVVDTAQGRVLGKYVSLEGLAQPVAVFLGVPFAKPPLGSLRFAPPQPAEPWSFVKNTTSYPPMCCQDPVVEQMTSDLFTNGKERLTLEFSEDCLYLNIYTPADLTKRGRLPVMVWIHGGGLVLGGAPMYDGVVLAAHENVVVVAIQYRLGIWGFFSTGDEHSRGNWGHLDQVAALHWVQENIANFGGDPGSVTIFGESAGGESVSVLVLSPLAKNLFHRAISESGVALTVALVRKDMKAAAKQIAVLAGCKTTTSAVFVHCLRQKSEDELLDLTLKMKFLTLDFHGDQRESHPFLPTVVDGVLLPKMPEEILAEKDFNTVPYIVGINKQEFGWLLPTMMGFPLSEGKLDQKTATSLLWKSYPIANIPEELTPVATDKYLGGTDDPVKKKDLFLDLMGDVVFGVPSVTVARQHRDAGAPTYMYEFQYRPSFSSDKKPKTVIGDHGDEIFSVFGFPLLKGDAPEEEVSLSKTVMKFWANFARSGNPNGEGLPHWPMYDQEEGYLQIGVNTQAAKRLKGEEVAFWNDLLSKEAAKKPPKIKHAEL

Mus musculus [3] = experiment: Analgesic effect in ICR mouse assessed as tail flick latencies at 20 to 40 mg/kg, ip measured 10 to 60 mins post dose by tail flick test; format: functional, organism-based; method in brief: as §1
Mus musculus [4] = experiment: Analgesic effect in ICR mouse assessed as tail flick latencies at 20 to 100 mg/kg, ip measured 10 to 60 mins post dose by tail flick test; format: functional, organism-based; method in brief: as §1
[5] = molecular target: T2, Fatty-acid amide hydrolase 1 (Homo sapiens) (UniProt O00519); experiment: Inhibition of MBP-fused human recombinant FAAH with truncated N-terminal transmembrane domain expressed in Escherichia coli T7 assessed as enzyme inactivation rate constant using D-AMC substrate incubated for 2 hrs by fluorescence based assay
T2 sequence (whole entry): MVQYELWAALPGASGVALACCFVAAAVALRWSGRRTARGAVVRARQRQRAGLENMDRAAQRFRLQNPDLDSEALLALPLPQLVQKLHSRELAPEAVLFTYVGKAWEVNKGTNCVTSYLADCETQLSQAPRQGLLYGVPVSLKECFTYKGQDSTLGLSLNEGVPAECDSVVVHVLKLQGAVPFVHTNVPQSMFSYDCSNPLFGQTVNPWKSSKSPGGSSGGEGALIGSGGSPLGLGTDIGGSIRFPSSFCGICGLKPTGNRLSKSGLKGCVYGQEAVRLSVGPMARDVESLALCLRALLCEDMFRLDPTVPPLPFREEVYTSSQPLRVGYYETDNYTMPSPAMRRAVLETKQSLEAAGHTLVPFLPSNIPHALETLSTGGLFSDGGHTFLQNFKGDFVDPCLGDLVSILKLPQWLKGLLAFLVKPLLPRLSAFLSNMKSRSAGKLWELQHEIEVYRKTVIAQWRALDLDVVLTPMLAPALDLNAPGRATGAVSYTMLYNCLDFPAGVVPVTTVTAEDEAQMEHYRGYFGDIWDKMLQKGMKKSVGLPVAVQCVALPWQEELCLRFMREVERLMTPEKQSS
Method in brief: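 Human FAAH residues 34–579 as an MBP fusion, expressed in E. coli T7 Express with IPTG induction, then purified by amylose affinity and S100 chromatography. Substrate D-AMC at 5 μM final in 125 mM Tris-Cl, 1 mM EDTA, 0.1% BSA, pH 8.0, 37 °C; ex 351/em 430 nm. Apparent first-order k_i' measured at several inhibitor levels and fitted for k_inact and K_i (D-AMC Km 0.52 μM).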

[6] = molecular target: T2, Fatty-acid amide hydrolase 1 (Homo sapiens); experiment: Time dependent inhibition of MBP-fused human recombinant FAAH with truncated N-terminal transmembrane domain expressed in Escherichia coli T7 using D-AMC substrate measured over 40 mins by fluorescence based assay; conditions: TDE = time-dependent effect
Method in brief: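 MBP–FAAH (residues 34–579, E. coli) at 3 μg protein per well, 8 pM active enzyme, with 5 μM D-AMC in Tris-Cl/EDTA/0.1% BSA pH 8.0 at 37 °C; DMSO ≤1%. Reactions started with enzyme; fluorescence read at ex 351/em 430 nm over 40 min. […] Ki from IC50 = Ki(1+[S]/Km)+[Et]/2.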

[7] = molecular target: T3, Fatty-acid amide hydrolase 1 (Homo sapiens, UniProt O00519); experiment: Inhibition of MBP-fused human recombinant FAAH with truncated N-terminal transmembrane domain expressed in Escherichia coli T7 using D-AMC substrate measured over 40 mins by fluorescence based assay
T3 sequence (O00519 whole entry): T2 sequence (whole entry)

Row | Compound | Activity (Mus musculus [1]) | inhibition [2] | IC50 (Liver carboxylesterase) | further results
1 | O=C(Oc1cccnc1)N1CCC(c2nc(C3=NOC(c4ccccc4)C3)cs2)CC1 (stereo not given) | inactive |  |  | 
2 | O=C(Nc1nccs1)N1CCC(c2nc(C3=NOC(c4ccccc4)C3)cs2)CC1 (stereo not given) |  | inactive | > 10 µM | 
3 | O=C(Nc1ccccc1)N1CCC(c2nc(C3=NOC(c4ccccc4)C3)cs2)CC1 (stereo not given) |  | inactive | 5.6 µM | 
4 | O=C(Nc1cccnn1)N1CCC(c2nc(C3=NOC(c4ccccc4)C3)cs2)CC1 (stereo not given) | Active |  |  | Activity (Mus musculus [3]): inactive
5 | O=C(Oc1ccccc1Cl)N1CCC(c2nc(C3=NOC(c4ccccc4)C3)cs2)CC1 (stereo not given) |  | inactive | 0.87 µM | 
6 | Cc1ccccc1OC(=O)N1CCC(c2nc(C3=NOC(c4ccccc4)C3)cs2)CC1 (stereo not given) |  | inactive | 0.84 µM | 
7 | O=C(Nc1cnccn1)N1CCC(c2nc(C3=NOC(c4ccccc4)C3)cs2)CC1 (stereo not given) | Active |  |  | Activity (Mus musculus [3]): inactive
8 | N#Cc1ccc(OC(=O)N2CCC(c3nc(C4=NOC(c5ccccc5)C4)cs3)CC2)cc1 (stereo not given) | Active |  |  | Activity (Mus musculus [4]): Dose-dependent effect
9 | O=C(Nc1cccnc1)N1CCC(Cc2cccc(Oc3ccc(C(F)(F)F)cn3)c2)CC1 |  |  |  | K [5]: 0.0033 s⁻¹
10 | COc1ccc(OC(=O)N2CCC(c3nc(C4=NOC(c5ccccc5)C4)cs3)CC2)cc1 (stereo not given) | inactive |  |  | 
11 | O=C(Oc1ccccc1)N1CCC(c2nc(C3=NOC(c4ccccc4)C3)cs2)CC1 (stereo not given) | Active | inactive | 2.4 µM | Activity (Mus musculus [3]): inactive
12 | O=C(Oc1ccc(Cl)cc1)N1CCC(c2nc(C3=NOC(c4ccccc4)C3)cs2)CC1 (stereo not given) |  | inactive | 0.47 µM | 
13 | O=C(Oc1ccccc1)N1CCC(c2nc(C3=NOC4(CCCc5ccccc54)C3)cs2)CC1 (stereo not given) |  |  |  | inhibition [6]: tde; Ki [7]: 0.00274 µM
